Bioassay records as filed in PubChem.
HUVEC prolif 384: inhibitors of HUVEC proliferation, primary screen, cell-based, 384-well. CellTiter-Glo luminescence, 72 h; active compounds read low. viability, % at 10 µM (by protocol). 86,000 tested, 1.1% active. AID 648, 2007;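 active = viability at or below 30%; inactive = viability above 30%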;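 also: 100% = median luminescence of DMSO-only cell control wells on each plate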
bCat KO growth: primary screen for growth suppressors in beta-catenin knockout HCT116 cells (colon tumor, human); HCT116 beta-catenin knockout viability, CellTiter-Glo, 60 h; active compounds read low; viability, % at 10 µM; 140,000 tested, 1.5% active; AID 818, 2007;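 active = viability at or under a set limit, the compound median less 4 SD, cut at about 6% in these data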;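 also: 0% = Hyamine 1622 control at 20 µM and 100% = untreated cell control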
Lung fibro prol: antiproliferative effect on LL 47 fibroblasts – human, LL 47 cells, CellTiter-Glo luminescence, primary screen; AID 719, 2007; LL 47 human lung fibroblast viability, ATP luminescence; active compounds read low; viability, % at 10 µM; 85,000 tested, 1.1% active;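 active = viability at or below 50% in the single dose screen; inactive = viability above 50%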;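 also: compound exposure lasted 72 h before the ATP readout; 100% = median luminescence of untreated cell-only wells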
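Test system: LL 47 human lung fibroblasts; Quantity: 1,150 cells/well; Buffer or medium: IMEM plus 15% FBS; Dosing: tenfold compound dosing solution, DMSO at 0.1%; Timing: overnight cell rest, 72 h compound treatment at 37 °C; Detection: ATP-based CellTiter-Glo luminescent readout; Read-out basis: viability percentage against median untreated-cell control; Controls: cell-only wells, no compound.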
H69AR inhibit: proliferation blockers of H69AR lung cancer cells, primary screen, cell-based, human, 86K library; 85,000 tested, 6% active; viability, % at 10 µM; H69AR lung tumor viability, ATP luminescence, 72 h; active compounds read low; AID 598, 2007;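 active = viability at or below 40%; inactive = viability above 40%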;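 also: multidrug resistant small cell line overexpressing MRP-1 efflux transporter; 100% = mean luminescence of untreated control wells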
HCT116 PTEN-null: growth suppression of PTEN-null HCT116, primary screen, cell-based, CellTiter-Glo. 140,000 tested, 1.2% active. viability, % at 10 µM. HCT116 PTEN-null viability, 60 h; active compounds read low. AID 827, 2007;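 active = viability at or below a set limit, 4 SD under the median of all tested compounds, cut at about 3.7% in these data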;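 also: PTEN knockout HCT116 line with beta catenin targeted HCT116 as companion control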
Starred values were filed as active, the others as inactive; nt = no result shown. This excerpt belongs to a sample that is enriched for hits.

SMILES | HUVEC prolif 384 | bCat KO growth | Lung fibro prol | H69AR inhibit | HCT116 PTEN-null
Nc1c2c(nc3ccc(Br)cc13)N(c1ccccc1)CC2 | 78 | 76 | 94 | 32* | 63
CCCCCCOC(=O)C(C#N)c1nc2ccccc2nc1N1CCN(C)CC1 (centres undefined) | 5.8* | 22 | 85 | 3.6* | 25
Cc1ccc(-c2cc(C(F)F)n3ncc(C(=O)Nc4c(C)nn(Cc5ccccc5Cl)c4C)c3n2)cc1 | nt | 2.4* | nt | nt | 1.4*
Cc1ccc(-n2nc(CN3CCOCC3)c(-c3ccccc3)c2N)cc1Cl | nt | 78 | nt | nt | 70
O=C(CSc1nc(-c2ccco2)cc(C(F)(F)F)n1)NC1CCCC1 | 100 | 95 | 94 | 90 | 91
CN1C(=O)/C(=C2\SC(N3CCCCCC3)=NC2=O)c2ccccc21 | 78 | 65 | 87 | 49 | nt
CCC(=O)c1ccc(OCC(O)CN2CCN(C(c3ccccc3)c3ccccc3)CC2)cc1 (centres undefined) | 63 | 55 | 98 | 98 | 46
CCOC(=O)C1CCN(c2ncnc3c2[nH]c2cccc(OC)c23)CC1 | 87 | 89 | 99 | 23* | 84
CN(CCO)c1nc(N)c2c(N)nc3c(c2c1C#N)CC(=O)N3C1CCCC1 | 71 | 33 | 94 | 31* | 43
C/C(Cl)=C/Cn1c(SCC(C)C)nc2c1c(=O)[nH]c(=O)n2C | 77 | nt | 57 | 35* | nt
COc1cc(/C=C(\C#N)c2nc3ccccc3[nH]2)cc(Br)c1OCc1ccc(F)cc1 | nt | 2.1* | nt | nt | 2.1*
Cc1ccc2cc(CN(CCN3CCCC3)C(=O)Nc3ccccc3)c(=O)[nH]c2c1C | 78 | 69 | 98 | 74 | 61
COc1ccc2cc(C)c3nnc(SCC(=O)Nc4nc(-c5ccc(F)cc5)cs4)n3c2c1 | nt | 2.7* | nt | nt | 2.0*
Cc1csc2c(=O)n3c(nc12)CCCCC3 | 99 | 99 | 97 | 100 | 100
CCCCCCCCCCCCCCCC[n+]1cccc(C(=O)N(CC)CC)c1 | nt | 1.5* | nt | nt | 1.5*
COc1ccc(-c2cc(C(=O)N3CC4(C)CC3CC(C)(C)C4)no2)cc1 (centres undefined) | 86 | 44 | 104 | 83 | 38
COCCCN1C(=O)c2[nH]nc(-c3ccccc3O)c2C1c1ccc(Cl)cc1 (centres undefined) | 89 | 42 | 89 | nt | 36
CCCNC1=C(N(C(C)=O)c2cccc(F)c2)C(=O)c2ccccc2C1=O | nt | 1.0* | nt | nt | 0.8*
O=C(CCCn1c(=O)c2sccc2n(CC(=O)OCc2ccccc2)c1=O)NCc1ccco1 | 87 | 89 | 96 | 92 | 88
Cc1ccc(-c2nnc(SCC(=O)N3CCOCC3)nc2-c2ccc(C)cc2)cc1 | 98 | 49 | 98 | 19* | 59
Cc1ccc2cc(CN(CCN3CCCC3)C(=O)Nc3ccc(F)cc3)c(=O)[nH]c2c1C | 66 | 21 | 85 | 38* | 20
CCOc1ccc(Cl)cc1S(=O)(=O)n1cnc2cc(C)c(C)cc21 | 91 | 77 | 91 | 57 | 80
COCCn1nnnc1C(C(C)C)N(Cc1ccccc1)Cc1cc2cc(OC)ccc2[nH]c1=O (centres undefined) | 71 | 57 | 89 | 4.8* | 44
COCCOC(=O)c1[nH]c2c(c1C)C(=O)CC(c1ccc(N(C)C)cc1)C2 (centres undefined) | 87 | 82 | 89 | 87 | 86
Cc1[nH]c2ccccc2c1C1(O)C(=O)N(Cc2ccc3c(c2)OCO3)c2ccccc21 (centres undefined) | 80 | 13 | 80 | 14* | 9
SMILES | HUVEC prolif 384 | bCat KO growth | Lung fibro prol | H69AR inhibit | HCT116 PTEN-null
CCSC1(SCC)N=C(N)C2(C#N)C(c3ccc(OC)c(OC)c3OC)C12C#N (centres undefined) | 45 | 76 | 51 | 2.1* | 85
Cc1ccc(C)c(CSc2nnc([C@@H](N)C(C)C)o2)c1 | 95 | 109 | 105 | 90 | 106
CC(=O)Nc1ccc(NC(=O)c2cc(C)nn2-c2ccccc2)cc1 | 111 | 95 | 105 | 89 | 94
CC(=O)c1cc2c(cc1NC(=O)c1cc(C)nn1-c1ccccc1)OCO2 | 46 | 35 | 74 | 33* | 33
O=C(COC(=O)[C@H](Cc1ccccc1)NC(=O)c1cccs1)NC1CC1 | nt | 97 | nt | nt | 101
CC(Oc1ccc(Cl)cc1Cl)c1nc(-c2ccc(NC(=O)c3cccnc3)cc2)no1 (centres undefined) | 72 | 15 | 87 | 6.3* | 11
CC1CCc2nc(NC(=O)Nc3ccc4c(c3)OCO4)sc2C1 (centres undefined) | nt | 78 | nt | nt | 83
Cc1ccccc1-c1nnc(-c2ccccc2)o1 | 100 | 88 | 93 | 92 | 85
CCn1cc(C(=O)N[C@H](C)c2ccccc2)c(=O)c2cc(F)c(N3CCN(C)CC3)cc21 | 47 | 44 | 78 | 9.7* | 62
Cc1cccn2c(=O)c(C=NCc3ccco3)c(Nc3ccc(Cl)cc3)nc12 | 70 | nt | 72 | 23* | nt
Nc1c(S(=O)(=O)c2ccccc2)c2nc3ccccc3nc2n1/N=C/c1cccc(O)c1 | 6.9* | 9 | 100 | 1.4* | 3.6*
CC(C)(C)c1ccc(C(=O)NCC(=O)OCc2ccc([N+](=O)[O-])cc2)cc1 | nt | 95 | nt | nt | 115
COc1ccc(-c2nnn(CC(=O)NCc3ccccc3)n2)cc1OC | 99 | 86 | 92 | 95 | 86
CCOC(=O)c1sc(=NC(=O)c2ccc(S(=O)(=O)N3CCOCC3)cc2)n(C)c1C | 94 | nt | 103 | 84 | nt
COC(=O)c1c(NC(=O)CSc2nc3ccccc3c(=O)n2Cc2ccco2)sc(C)c1C | nt | 41 | nt | nt | 61
CC1=C(CC(=O)c2ccccc2)C(=O)c2ccccc2C1=O | nt | 2.2* | nt | nt | 2.0*
Oc1c(CN2CCc3ccccc3C2)cc(Cl)c2cccnc12 | 5.9* | 2.9* | 14* | 2.0* | 3.0*
CC1CCC(C(=O)c2c(O)c3ccccc3oc2=O)CC1 (centres undefined) | 13* | 55 | 85 | 57 | 71
C=C(C)COc1ccc(-c2n[nH]c(C)c2-c2ccc(Br)cc2)c(O)c1 | 3.8* | 21 | 32* | 6.6* | 30
CCc1nc2c(cnn2-c2ccc(Cl)cc2)c(=O)n1-c1ccc2c(c1)OCCO2 | 94 | 3.3* | 91 | 51 | 6
O=C(CNc1ccccc1)N/N=C/c1ccc([N+](=O)[O-])o1 | nt | 2.6* | nt | nt | 4
Cc1cccc(N2CCc3c2nc2ccc(Br)cc2c3N)c1 | 62 | 49 | 99 | 22* | 40
CN(C)c1ccc(NC(=O)Nc2ccc3snnc3c2)cc1 | 93 | 99 | 103 | 79 | 104
Brc1ccc(CSc2nnc(-c3ccccn3)n2Cc2ccco2)cc1 | 52 | 11 | 49* | 21* | 10
CCOC(=O)c1ccc(N=c2sc(C(=O)OC)cc(=O)n2C2CC2)cc1 | 49 | 70 | 94 | 34* | 66
